Reference: publication PMC6606825 (Journal of Ginseng Research, 2018)

Assay: Pharmacokinetics of CK and its metabolite 20
Format: in vivo, healthy Chinese volunteers
Conditions: mean (SD)
In short: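 Healthy adults given one oral tablet dose fasting (overnight, or 10 h in a crossover food-effect arm); 30 subjects from the 100/200/400 mg groups were pooled with 24 from 200 mg fasting periods. Plasma was stored at −70°C, extracted with MTBE plus internal standards and assayed by LC-MS/MS. Cmax was observed and AUClast calculated by linear trapezoid, each divided by dose. The metabolite/parent ratio was also calculated. Genotyping used Sequenom MassARRAY, and log-transformed values were compared by one-way ANOVA.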

[1] = ABCG2 rs3114018 AA (first line)
[2] = ABCG2 rs3114018 AA (third line)

CC(C)=CCC[C@](C)(O)[C@H]1CC[C@]2(C)[C@@H]1[C@H](O)C[C@@H]1[C@@]3(C)CC[C@H](O)C(C)(C)[C@@H]3CC[C@]12C [20(S)-PPD, 20(S)-protopanaxadiol]
Ratio 20(S)-PPD/CK Cmax/D (ABCG2 rs2725248 CC): 0.74 (0.83) %
20(S)-PPD AUClast/D [1]: 0.91 (0.71)
20(S)-PPD Cmax/D [1]: 0.03 (0.02)
Ratio 20(S)-PPD/CK AUClast/D [1]: 4.78 (4.26) %
Ratio 20(S)-PPD/CK Cmax/D [1]: 0.96 (0.87) %
20(S)-PPD AUClast/D [2]: 0.88 (0.92)
20(S)-PPD Cmax/D [2]: 0.03 (0.03)
Ratio 20(S)-PPD/CK AUClast/D [2]: 5.73 (8.96) %
Ratio 20(S)-PPD/CK Cmax/D [2]: 1.25 (1.73) %
20(S)-PPD AUClast/D (ABCG2 rs3114018 CA): 0.80 (0.73)
20(S)-PPD Cmax/D (ABCG2 rs3114018 CA): 0.03 (0.03)
Ratio 20(S)-PPD/CK AUClast/D (ABCG2 rs3114018 CA): 3.46 (4.62) %
Ratio 20(S)-PPD/CK Cmax/D (ABCG2 rs3114018 CA): 1.17 (1.94) %
20(S)-PPD AUClast/D (ABCG2 rs6857600 CC): 0.89 (0.83)
20(S)-PPD Cmax/D (ABCG2 rs6857600 CC): 0.03 (0.03)
Ratio 20(S)-PPD/CK AUClast/D (ABCG2 rs6857600 CC): 4.61 (6.81) %
Ratio 20(S)-PPD/CK Cmax/D (ABCG2 rs6857600 CC): 1.26 (1.91) %
20(S)-PPD AUClast/D (ABCG2 rs6857600 TC): 0.65 (0.64)
20(S)-PPD Cmax/D (ABCG2 rs6857600 TC): 0.02 (0.02)
Ratio 20(S)-PPD/CK AUClast/D (ABCG2 rs6857600 TC): 2.91 (3.24) %
Ratio 20(S)-PPD/CK Cmax/D (ABCG2 rs6857600 TC): 0.75 (0.80) %
20(S)-PPD AUClast/D (ABCG2 rs6857600 TT): 0.48 (0.53)
20(S)-PPD Cmax/D (ABCG2 rs6857600 TT): 0.02 (0.02)
Ratio 20(S)-PPD/CK AUClast/D (ABCG2 rs6857600 TT): 4.27 (5.76) %
Ratio 20(S)-PPD/CK Cmax/D (ABCG2 rs6857600 TT): 0.95 (1.30) %
20(S)-PPD AUClast/D (ABCG2 rs12505410 GG): 0.92 (0.62)
20(S)-PPD Cmax/D (ABCG2 rs12505410 GG): 0.03 (0.02)
Ratio 20(S)-PPD/CK AUClast/D (ABCG2 rs12505410 GG): 3.61 (2.83) %
Ratio 20(S)-PPD/CK Cmax/D (ABCG2 rs12505410 GG): 0.90 (0.55) %
20(S)-PPD AUClast/D (ABCG2 rs12505410 GT): 1.00 (0.74)
Ratio 20(S)-PPD/CK AUClast/D (ABCG2 rs12505410 GT): 4.63 (5.21) %
Ratio 20(S)-PPD/CK Cmax/D (ABCG2 rs12505410 GT): 1.36 (2.02) %
20(S)-PPD AUClast/D (ABCG2 rs12505410 TT): 0.63 (0.82)
20(S)-PPD Cmax/D (ABCG2 rs12505410 TT): 0.02 (0.03)
Ratio 20(S)-PPD/CK AUClast/D (ABCG2 rs12505410 TT): 4.03 (7.68) %
Ratio 20(S)-PPD/CK Cmax/D (ABCG2 rs12505410 TT): 0.97 (1.54) %
20(S)-PPD AUClast/D (ABCG2 rs17731799 GG): 0.91 (0.71)
20(S)-PPD Cmax/D (ABCG2 rs17731799 GG): 0.03 (0.02)
Ratio 20(S)-PPD/CK AUClast/D (ABCG2 rs17731799 GG): 4.78 (4.26) %
Ratio 20(S)-PPD/CK Cmax/D (ABCG2 rs17731799 GG): 0.96 (0.87) %
20(S)-PPD AUClast/D (ABCG2 rs17731799 GT): 0.82 (0.77)
20(S)-PPD Cmax/D (ABCG2 rs17731799 GT): 0.03 (0.03)
Ratio 20(S)-PPD/CK AUClast/D (ABCG2 rs17731799 GT): 3.65 (5.14) %
Ratio 20(S)-PPD/CK Cmax/D (ABCG2 rs17731799 GT): 1.28 (2.16) %
20(S)-PPD AUClast/D (ABCG2 rs17731799 TT): 0.80 (0.85)
20(S)-PPD Cmax/D (ABCG2 rs17731799 TT): 0.03 (0.03)
Ratio 20(S)-PPD/CK AUClast/D (ABCG2 rs17731799 TT): 4.76 (7.86) %
Ratio 20(S)-PPD/CK Cmax/D (ABCG2 rs17731799 TT): 1.08 (1.53) %
20(S)-PPD AUClast/D (CFTR rs213950 AG): 0.91 (0.99)
20(S)-PPD Cmax/D (CFTR rs213950 AG): 0.03 (0.04)
Ratio 20(S)-PPD/CK AUClast/D (CFTR rs213950 AG): 4.96 (7.34) %
Ratio 20(S)-PPD/CK Cmax/D (CFTR rs213950 AG): 1.45 (2.26) %
20(S)-PPD AUClast/D (CFTR rs213950 GG): 0.64 (0.54)
20(S)-PPD Cmax/D (CFTR rs213950 GG): 0.02 (0.02)
Ratio 20(S)-PPD/CK AUClast/D (CFTR rs213950 GG): 2.67 (3.18) %
Ratio 20(S)-PPD/CK Cmax/D (CFTR rs213950 GG): 0.64 (0.66) %
20(S)-PPD AUClast/D (CFTR rs213968 CC): 0.64 (0.55)
20(S)-PPD Cmax/D (CFTR rs213968 CC): 0.02 (0.02)
Ratio 20(S)-PPD/CK AUClast/D (CFTR rs213968 CC): 2.81 (3.33) %
Ratio 20(S)-PPD/CK Cmax/D (CFTR rs213968 CC): 0.65 (0.69) %
20(S)-PPD AUClast/D (CFTR rs213968 CT): 0.90 (0.98)
20(S)-PPD Cmax/D (CFTR rs213968 CT): 0.03 (0.04)
Ratio 20(S)-PPD/CK AUClast/D (CFTR rs213968 CT): 4.70 (7.26) %
Ratio 20(S)-PPD/CK Cmax/D (CFTR rs213968 CT): 1.40 (2.23) %
20(S)-PPD AUClast/D (CFTR rs213968 TT): 0.97 (0.49)
20(S)-PPD Cmax/D (CFTR rs213968 TT): 0.04 (0.02)
Ratio 20(S)-PPD/CK AUClast/D (CFTR rs213968 TT): 5.87 (7.37) %
Ratio 20(S)-PPD/CK Cmax/D (CFTR rs213968 TT): 1.40 (1.51) %
20(S)-PPD AUClast/D (CFTR rs213976 GG): 1.12 (0.43)
20(S)-PPD Cmax/D (CFTR rs213976 GG): 0.04 (0.02)
Ratio 20(S)-PPD/CK AUClast/D (CFTR rs213976 GG): 7.39 (8.42) %
Ratio 20(S)-PPD/CK Cmax/D (CFTR rs213976 GG): 1.68 (1.73) %
20(S)-PPD AUClast/D (CFTR rs213976 GT): 0.83 (0.78)
20(S)-PPD Cmax/D (CFTR rs213976 GT): 0.03 (0.03)
Ratio 20(S)-PPD/CK AUClast/D (CFTR rs213976 GT): 4.01 (4.96) %
Ratio 20(S)-PPD/CK Cmax/D (CFTR rs213976 GT): 1.32 (2.08) %
20(S)-PPD AUClast/D (CFTR rs213976 TT): 0.74 (0.87)
20(S)-PPD Cmax/D (CFTR rs213976 TT): 0.02 (0.03)
Ratio 20(S)-PPD/CK AUClast/D (CFTR rs213976 TT): 3.63 (6.72) %
Ratio 20(S)-PPD/CK Cmax/D (CFTR rs213976 TT): 0.81 (1.29) %
20(S)-PPD AUClast/D (CFTR rs1042077 GG): 0.97 (0.49)
20(S)-PPD Cmax/D (CFTR rs1042077 GG): 0.04 (0.02)
Ratio 20(S)-PPD/CK AUClast/D (CFTR rs1042077 GG): 5.87 (7.37) %
Ratio 20(S)-PPD/CK Cmax/D (CFTR rs1042077 GG): 1.40 (1.51) %
20(S)-PPD AUClast/D (CFTR rs1042077 GT): 0.92 (0.99)
20(S)-PPD Cmax/D (CFTR rs1042077 GT): 0.03 (0.04)
Ratio 20(S)-PPD/CK AUClast/D (CFTR rs1042077 GT): 4.85 (7.37) %
Ratio 20(S)-PPD/CK Cmax/D (CFTR rs1042077 GT): 1.44 (2.26) %
20(S)-PPD AUClast/D (CFTR rs1042077 TT): 0.68 (0.55)
20(S)-PPD Cmax/D (CFTR rs1042077 TT): 0.02 (0.02)
Ratio 20(S)-PPD/CK AUClast/D (CFTR rs1042077 TT): 2.95 (3.37) %
Ratio 20(S)-PPD/CK Cmax/D (CFTR rs1042077 TT): 0.68 (0.70) %
20(S)-PPD AUClast/D (CFTR rs2106155 AA): 1.09 (0.41)
20(S)-PPD Cmax/D (CFTR rs2106155 AA): 0.04 (0.02)
Ratio 20(S)-PPD/CK AUClast/D (CFTR rs2106155 AA): 7.22 (7.81) %
Ratio 20(S)-PPD/CK Cmax/D (CFTR rs2106155 AA): 1.67 (1.60) %
20(S)-PPD AUClast/D (CFTR rs2106155 CA): 0.88 (0.82)
20(S)-PPD Cmax/D (CFTR rs2106155 CA): 0.04 (0.03)
Ratio 20(S)-PPD/CK AUClast/D (CFTR rs2106155 CA): 4.03 (5.36) %
Ratio 20(S)-PPD/CK Cmax/D (CFTR rs2106155 CA): 1.39 (2.26) %
